High-throughput results deposited in PubChem by several laboratories.
An excerpt weighted towards active compounds, which were near 2.1% of everything screened.
RORA act: RORA (human) activation; AID 560; 65,000 compounds, 1.5% hits; CHO-K1 Gal4-RORA LBD luciferase reporter, luminescence; percent increase over mock-subtracted basal signal; activation, % at 10 µM; P35398;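 active means activation above the mean of all tested compounds plus 3 SD, cut at about 49% in these data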;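 further: 0% = DMSO-treated RORA cells and 100% = added signal equal to DMSO minus mock-transfected cells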
MT1-MMP txn act: MT1-MMP promoter transcription activation. HT1080 MT1-MMP promoter luciferase reporter, luminescence, overnight; stronger effect = higher value. activation factor at 10 µM. 86,000 compounds, 0.16% hits. AID 750;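 active means activation factor of at least 2 for MT1-MMP transcription at 10 µM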
SF-1 act: SF-1 (human) activation; Q13285; CHO-K1 Gal4-SF-1 LBD luciferase reporter; % increase over DMSO SF-1-specific signal; activation, % at 10 µM; 65,000 compounds, 1.9% hits; AID 522;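 active means activation above the mean activation of all tested compounds plus 3 SD, cut at about 50% in these data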
Target sequence (Q13285 whole entry, looked up, the tested form may be a part): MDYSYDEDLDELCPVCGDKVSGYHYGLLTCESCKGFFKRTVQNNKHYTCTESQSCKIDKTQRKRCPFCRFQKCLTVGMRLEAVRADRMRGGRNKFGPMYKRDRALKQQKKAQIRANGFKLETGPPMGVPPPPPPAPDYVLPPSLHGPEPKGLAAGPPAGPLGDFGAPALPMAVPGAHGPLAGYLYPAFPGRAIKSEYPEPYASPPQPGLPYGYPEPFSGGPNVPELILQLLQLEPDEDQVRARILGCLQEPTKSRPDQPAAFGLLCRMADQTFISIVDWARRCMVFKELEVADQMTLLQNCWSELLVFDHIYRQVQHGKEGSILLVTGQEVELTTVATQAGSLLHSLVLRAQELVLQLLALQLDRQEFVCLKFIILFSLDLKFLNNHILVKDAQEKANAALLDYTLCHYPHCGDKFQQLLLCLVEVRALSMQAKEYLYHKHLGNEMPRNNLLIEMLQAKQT
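Material: CHO-K1 cells with Gal4–hSF-1 LBD chimera plus Gal4-driven luciferase / Input: 4,000 CHO-K1 cells per well / Incubation: compound exposure 20 h at 37 °C / Signal: luminescence read 15 min after SteadyLite luciferase reagent, after room-temperature equilibration / Read-out: percent activation versus DMSO / Benchmarks: DMSO negative control and −SF1 background wells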
TNAP act mid DEA: activates human TNAP at intermediate phosphate acceptor concentration; P05186; purified TNAP, CDP-star luminescence, 100 mM DEA, 30 min; stronger effect = higher value; scale: 0 levamisole-inhibited, 1 vehicle-only enzyme; activation factor at 20 µM; 64,000 tested, under 10 active; AID 813;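 active means activation factor of at least 2 at 20 µM, relative to controls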
MMP-13 inhibitor: inhibitors of human MMP13; MMP-13 fTHP FRET cleavage, Mca fluorescence; P45452; inhibition, % at 4 µM; 65,000 compounds, 0.07% hits;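 active means inhibition above the mean of compound-free control plate wells plus 3 SD, cut at about 14% in these data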;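 further: 0% = DMSO wells and 100% = wells with reference MMP-13 inhibitor after basal subtraction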
Active calls of the source: *; i = inactive; . = no result shown.

SMILES	RORA act	MT1-MMP txn act	SF-1 act	TNAP act mid DEA	MMP-13 inhibitor
Nc1nonc1-c1nc2ccccc2[nH]1	32	1.1	22	0.9	2
CCOC(=O)CN1CC23C=CC(O2)C(C(=O)Nc2ccc(OC)cc2OC)C3C1=O (configuration not stated)	7	1.1	9	0.9	7
Cc1occc1C(=O)Nc1ccc2ccccc2c1	120*	0.9	48	0.9	-6
Cc1ccc(-n2cc(-c3ccccc3)[nH]c2=O)cc1F	40	1.4	87*	0.8	-4
O=C(Nc1cccc(-c2nnc(-c3ccccc3)o2)c1)c1ccc(Br)o1	11	1.2	67*	0.9	-2
Cc1cccc(-n2ncc3c(N4CCCC4)ncnc32)c1	-38	.	-23	.	-2
Cc1nc(-c2ccc(C(=O)O)cc2)cs1	0	1	20	0.9	-6
Cc1oc(C(C)(C)C)cc1C(=O)Nc1ccc2c(c1)OCCO2	64*	1.8	57*	0.9	-2
O=C(Nc1cccc(NC(=O)c2cccnc2)c1)c1cccnc1	-11	1.1	-8	0.8	5
Cc1ccc2nc(NC(=O)C3CCCN(S(=O)(=O)c4cccnc4)C3)sc2c1 (configuration not stated)	18	1.1	-12	1	2
O=C(Nc1ccccc1)c1cnc[nH]1	28	1.5	57*	0.9	-12
CCCc1noc(-c2ccc(-c3ccccc3)cc2)n1	57*	1	55*	1	-3
O=C(Nc1cnc2ccccc2c1)c1cccnc1	58*	1	75*	0.8	8
COc1ccc(CN(C(=O)CO)[C@@H](CO[Si](c2ccccc2)(c2ccccc2)C(C)(C)C)c2cccc(NC(C)=O)c2OC)cc1OC	.	1.2	.	.	.
CCOC(=O)c1[nH]c2ccc(C)cc2c1N	12	1.7	73*	0.9	-11
COC(=O)Nc1ccc(Oc2ccccc2)cc1	-6	1.1	4	0.9	3
CCCC(=O)Nc1ccc(NC(=O)c2cccs2)cn1	8	1.3	18	0.8	10
Oc1cc(NCc2cccnc2)ccc1-c1nc2ccccc2o1	61*	1.7	38	0.8	-32
Oc1ccc(Cl)cc1CNc1ccc(Br)cn1	33	1.5	89*	1	4
CC(C)OC(=O)CC(=O)CSc1nc2c(cc1C#N)CCCCC2	.	1.5	.	.	.
COC(=O)c1ccc(C(/C=C/[C@@H](C)C(=O)NCCN2CCCC2)NC(=O)OCc2ccccc2)cc1 (some centres not stated)	.	1.1	.	.	.
O=C(CSCc1ccccc1)N1CCN(c2ccc(F)cc2)CC1	.	.	.	0.9	.
Cc1nnc(NC(=O)c2ccco2)s1	-3	1.2	5	0.9	0
O=C(COc1cccc2ccccc12)Nc1nc2ccccc2[nH]1	.	1.1	.	.	.
O=C(Cn1cc(C(=O)c2cccs2)c2ccccc21)NC1CCCCC1	.	1.1	.	.	.
SMILES	RORA act	MT1-MMP txn act	SF-1 act	TNAP act mid DEA	MMP-13 inhibitor
Cc1ccc(-c2cc3nc(C)cc(NCc4ccco4)n3n2)cc1	59*	1.5	51*	0.9	-34
O=c1/c(=C\c2ccc3c(c2)OCO3)sc2n1CCCN=2	55*	1.1	49	1.1	-3
Cc1cc(NC(=O)c2noc3c2CCCCC3)no1	58*	1.7	39	0.9	0
O=C(Nc1ccccc1)OCc1ccccn1	60*	1.6	28	0.9	-2
COc1ccc(NC(=O)c2sc(SC)nc2N)cc1	62*	1.7	61*	0.9	2
Clc1cccc(Nc2ncnc3c2cnn3-c2ccccc2)c1	29	1	45	1	-31
COc1cccc2c(=O)c(C(=O)NCc3cccs3)c[nH]c12	26	1.7	119*	0.8	-88
CCN(CC)c1ccc(-n2cc3c(=O)n(C)c(=O)n(C)c3c2)cc1	6	1.2	56*	0.9	-88
CCC/C=C(\CCC)C(NS(=O)(=O)c1ccc(C(F)(F)F)cc1)c1ccc(-c2ccccc2)cc1 (configuration not stated)	.	1.2	.	.	.
O=C(CCN1CCOCC1)c1ccc2c(c1)OCCO2	.	1.2	.	.	.
Cc1cc(C)c(NC(=O)CSc2nnc(SCC(=O)Nc3c(C)cc(C)cc3C)n2N)c(C)c1	.	1.2	.	.	.
CCOc1ccc(-c2nc(CSc3nncs3)cs2)cc1OC	2	1.2	4	1	-5
O=C(Nc1ccc(NC(=O)C2CC2)nc1)c1ccco1	20	1.5	51*	1	-1
CCOC(=O)N1CCN(C(=O)CSCC(=O)Nc2nc(-c3ccc4c(c3)OCO4)cs2)CC1	39	1.3	40	0.9	0
O=C(CCc1ccccc1)Nc1c(F)cccc1F	.	2.3*	.	.	.
CC(C)OC1=C(OC(C)C)C(O)(C#CCN(C(=O)/C=C/c2ccccc2)C(C)(C)C)C1=O (configuration not stated)	.	1.1	.	.	.
O=C(COc1ccccc1)Nc1nccs1	.	1.3	.	.	.
Cc1csc(NC(=O)c2cccs2)n1	18	1.3	53*	0.9	7
COC(=O)C1=C(COc2ccccc2)NC(=O)NC1c1ccc2ccccc2c1 (configuration not stated)	.	1.1	.	.	.
O=C(Oc1ccc(-c2ccccc2)cc1)N1CCCCC1	86*	1.2	72*	1	5
CCN(CC)S(=O)(=O)c1ccc2nc(NC(=O)c3cccs3)sc2c1	49*	1.3	25	.	-5
Cn1c(-c2ccc(F)cc2)cnc1SCC(=O)Nc1ccccc1N1CCOCC1	39	1	70*	0.9	3
CC1(C)CC(NCc2ccc3c(c2)OCO3)CCO1 (configuration not stated)	.	1.1	.	.	.
CC1=CC(C)(C)N2C(=O)C3(C(C#N)=C(N)Oc4cc(O)ccc43)c3c(C)c(C)cc1c32 (configuration not stated)	.	1	.	.	.
Cn1c(CNc2ccc(Cl)cc2)nc2ccccc21	37	1.6	59*	0.9	5
SMILES	RORA act	MT1-MMP txn act	SF-1 act	TNAP act mid DEA	MMP-13 inhibitor
Cc1cc(CNC(=O)[C@H](C)[C@H]2C[C@]2(C)[C@H](NC(=O)OCc2ccccc2)c2ccccc2)nn1C	.	1.1	.	.	.
CN(C)c1ccccc1C(=O)c1ccccc1N(C)C	79*	1.6	78*	0.9	-2
O=C(NCCc1ccccc1)c1cc(-c2ccco2)on1	69*	1.5	86*	0.8	-5
Cc1c(C)c2c(C)[nH]nc2oc1=O	-5	2.3*	16	0.9	1
CCSc1nncn1/N=C/c1ccc(OC)c(OC)c1	23	1.2	44	0.9	-7
Oc1ccccc1-c1cc(-c2ccc3c(c2)OCCO3)n[nH]1	55*	0.2	36	1.2	-1
O=C(Nc1nnc(CCc2ccccc2)s1)c1cccs1	39	1.4	54*	0.9	9
